From PubChem BioAssay
E-selectin induc – E-selectin induction on HUVECs. P16581. 260,000 compounds, 0.37% hits. HUVEC E-selectin immunofluorescence imaging; normalized: neutral wells 0, TNF-alpha wells 100. AID 686992. activation, % at 7.58 µM;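 active means mean E-selectin-positive cell signal at least 10% of the positive control, reached in at least 60% of replicates, without over 20% cell loss; inconclusive means no rule given, readout overlaps actives, possibly toxicity-flagged; inactive means the rest, including those meeting only one limit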
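Test system: HUVEC; input: 3,000 HUVEC/well; measured by: immunofluorescence imaging; read-out: % PE-positive cells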
ERAP1 inh – inhibitors of human ERAP1 aminopeptidase; Q9NZ08; recombinant ERAP1, Leu-AMC fluorescence, 60 min; inhibition, % at 10.7 µM; 340,000 compounds, 0.15% hits;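 active means mean replicate inhibition of at least 30%, or all replicates individually reaching that 30% level; inactive means mean below 30% and not every replicate reaching it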;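 further: 0% = neutral control wells and 100% = L-leucinethiol positive control wells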
Target sequence (Q9NZ08 whole entry, looked up): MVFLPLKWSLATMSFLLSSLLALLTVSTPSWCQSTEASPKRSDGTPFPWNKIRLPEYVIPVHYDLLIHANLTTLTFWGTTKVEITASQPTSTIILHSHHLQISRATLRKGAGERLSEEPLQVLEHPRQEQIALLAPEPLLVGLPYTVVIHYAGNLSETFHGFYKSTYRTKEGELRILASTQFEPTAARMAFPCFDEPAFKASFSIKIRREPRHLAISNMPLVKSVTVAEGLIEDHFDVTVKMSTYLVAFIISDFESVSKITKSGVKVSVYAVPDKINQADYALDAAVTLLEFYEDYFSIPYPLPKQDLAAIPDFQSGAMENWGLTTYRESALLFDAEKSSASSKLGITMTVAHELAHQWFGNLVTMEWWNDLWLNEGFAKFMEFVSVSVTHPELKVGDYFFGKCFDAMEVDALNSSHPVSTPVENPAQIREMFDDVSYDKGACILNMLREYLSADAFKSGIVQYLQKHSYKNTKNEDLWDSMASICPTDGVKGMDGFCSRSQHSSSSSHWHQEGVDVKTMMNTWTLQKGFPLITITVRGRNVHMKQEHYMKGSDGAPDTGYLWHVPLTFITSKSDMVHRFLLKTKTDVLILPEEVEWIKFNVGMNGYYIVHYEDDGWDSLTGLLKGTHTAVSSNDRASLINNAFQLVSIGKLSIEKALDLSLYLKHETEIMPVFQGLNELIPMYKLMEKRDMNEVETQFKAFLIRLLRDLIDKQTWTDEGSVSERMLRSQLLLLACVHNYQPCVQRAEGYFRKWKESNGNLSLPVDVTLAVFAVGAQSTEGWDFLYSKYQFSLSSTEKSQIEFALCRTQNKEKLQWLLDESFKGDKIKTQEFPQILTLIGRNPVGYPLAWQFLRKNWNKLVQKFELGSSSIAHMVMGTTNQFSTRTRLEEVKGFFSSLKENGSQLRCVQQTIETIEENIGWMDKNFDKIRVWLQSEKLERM
FGF22 binding – shifts melting point of recombinant human FGF22. Q9HCT0. recombinant FGF22 thermal shift, SYPRO orange fluorescence; percent of sucrose octasulfate shift, DMSO zero. activity (Tm shift, normalised), % at 9.99 µM. 340,000 compounds, 1.5% hits. AID 651658;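 active means mean Tm shift, scaled 0 neutral to 100 positive control, at about 1.3% or above, every replicate too, limit read from the data; inconclusive means no clear call, values can overlap the other calls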
CFTR F508del cor – CFTR F508del correction in bronchial cells | CFBE cells, YFP halide quenching; stimulated with forskolin plus potentiator P3; % fluorescence drop versus neutral controls | activity (quench increase), % at 7.58 µM | AID 720511 | 350,000 compounds, 0.36% hits;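 active means mean added fluorescence quench of at least 8% versus neutral control, with both replicates also reaching 8%; inconclusive means only one of the mean or replicate conditions met; inactive means mean below 8% and not both replicates reaching 8%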;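 further: cells transiently co-express mutant CFTR-F508del with the halide-sensitive YFP; corrector assay measuring rescue of mutant channel to the surface after 24 h compound exposure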
DENV2 CPE rescue – inhibitors of DENV2 cytopathic effect | AID 651640 | DENV2-infected cells, cytopathic effect rescue, plate reader | 350,000 compounds, 1.7% hits | CPE inhibition, % at 9.99 µM; in the data active means CPE inhibition above about 20%, passing the limit was not always enough; inconclusive means no clear call, values can overlap the other calls; tested in BHK-21 cells;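 further: 0% = median of neutral control wells and 100% = median of positive control wells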
* hit, by the source's call. Hits are enriched below; roughly 3.7% of the tested compounds scored in any of these assays.

For O=C(CN1CCN(S(=O)(=O)c2ccccc2F)CC1)NC1CCCC1 the results were E-selectin induc 0, ERAP1 inh 2, FGF22 binding 42, CFTR F508del cor 0 and DENV2 CPE rescue 22*.
Screening C[C@@H]1C=C(C(=O)N2CCN(Cc3ccc4c(c3)OCO4)CC2)O[C@H](OCCCCO)C1 returned E-selectin induc 0, ERAP1 inh -3, FGF22 binding 0, CFTR F508del cor 0 and DENV2 CPE rescue 21*.
Screening Cc1ccc(NC(=O)CSc2nc(N)cc(=O)[nH]2)cc1S(=O)(=O)N1CCOCC1 returned E-selectin induc 1, FGF22 binding 0, CFTR F508del cor 0 and DENV2 CPE rescue -1.
`Cc1ccc(S(=O)(=O)Nc2cccc3c2O[C@H](CN(C)Cc2ccc(C(=O)Nc4ccccc4N)cc2)[C@H](C)CN([C@H](C)CO)C3=O)cc1` gave E-selectin induc 3, ERAP1 inh -4, FGF22 binding 0, CFTR F508del cor -3 and DENV2 CPE rescue 21*.
C[C@H](CO)N1C[C@H](C)[C@@H](CN(C)Cc2ccc(Oc3ccccc3)cc2)Oc2ccc(NC(=O)CCCN(C)C)cc2C1=O was read as E-selectin induc -1, ERAP1 inh 1, FGF22 binding 1.2*, CFTR F508del cor 0 and DENV2 CPE rescue 4.
Screening Cc1ccc(OCC(=O)NNC(=O)[C@@H]2CCCC[C@@H]2C(=O)O)c(Br)c1 returned E-selectin induc 1, ERAP1 inh -2, FGF22 binding 0, CFTR F508del cor 1 and DENV2 CPE rescue -5.
`C[C@@H]1CCCCO[C@@H](CN(C)C(=O)Nc2ccccc2)[C@H](C)CN([C@H](C)CO)C(=O)c2cc(NS(C)(=O)=O)ccc2O1` gave E-selectin induc 0, ERAP1 inh 1, FGF22 binding 0, CFTR F508del cor -1 and DENV2 CPE rescue inconclusive.
`CCOC(=O)C1CCCN(C2=NC(=O)/C(=C/c3ccc(OC)cc3)S2)C1` (configuration not stated) gave E-selectin induc 0, ERAP1 inh -1, FGF22 binding 0, CFTR F508del cor -1 and DENV2 CPE rescue 0.
Screening CNC[C@H]1OCCCC[C@H](C)Oc2ccc(NS(=O)(=O)c3cn(C)cn3)cc2C(=O)N([C@@H](C)CO)C[C@H]1C returned E-selectin induc 0, FGF22 binding 0, CFTR F508del cor 0 and DENV2 CPE rescue -4.
O=C(C[C@H]1C=C[C@@H](NC(=O)Nc2ccc3c(c2)OCO3)[C@H](CO)O1)NCc1ccc2c(c1)OCO2 was read as E-selectin induc -1, ERAP1 inh 8, FGF22 binding 0, CFTR F508del cor 2 and DENV2 CPE rescue -1.
Cc1nn(C)cc1NC(=O)C[C@@H]1CC[C@@H]2[C@@H](COc3ccc(NC(=O)NC(C)C)cc3C(=O)N2C)O1 was read as E-selectin induc 0, ERAP1 inh 0, FGF22 binding 0, CFTR F508del cor -1 and DENV2 CPE rescue 1.
C[C@H](CO)N1C[C@H](C)[C@H](CN(C)C(=O)Nc2ccc(F)cc2)Oc2c(NC(=O)C3CC3)cccc2C1=O was read as E-selectin induc 0, ERAP1 inh 0, CFTR F508del cor -3 and DENV2 CPE rescue 35*.
`O=C(C1CCC1)N1CC[C@@H]2[C@H](CO)Nc3ccc(C#Cc4cccc(F)c4)cc3[C@@H]21` gave E-selectin induc 31*, ERAP1 inh 1, FGF22 binding 0, CFTR F508del cor -1 and DENV2 CPE rescue -12.
`COc1ccc2c3c([nH]c2c1)[C@H](CO)N(C(C)=O)CC31CCN(C(=O)Nc2c(C)noc2C)CC1` gave E-selectin induc 0, ERAP1 inh 3, FGF22 binding 0, CFTR F508del cor -3 and DENV2 CPE rescue -2.
For O=Nc1ccc(Cl)cn1 the results were E-selectin induc 0, ERAP1 inh 6, FGF22 binding 0, CFTR F508del cor 0 and DENV2 CPE rescue 31*.
COc1ccc(-c2cn(CC[C@@H]3CC[C@@H](NS(=O)(=O)c4ccccc4C)[C@@H](CO)O3)nn2)cc1 was read as E-selectin induc 1, ERAP1 inh 1, FGF22 binding 0, CFTR F508del cor 1 and DENV2 CPE rescue 0.
For COc1ccc(N=C2NN=C(c3c(C)[nH]c4ccccc34)CS2)cc1 the results were E-selectin induc 0, ERAP1 inh -4, FGF22 binding 43*, CFTR F508del cor -2 and DENV2 CPE rescue -1.
CC(C)NC(=O)N[C@H]1CC[C@@H](CCNS(=O)(=O)c2ccc(Cl)cc2)O[C@@H]1CO was read as E-selectin induc -1, ERAP1 inh -4, FGF22 binding 0, CFTR F508del cor 0 and DENV2 CPE rescue -5.
Screening O=C(Nc1cc(Cl)cc(Cl)c1)C(NCC1CCCO1)c1ccccc1 (configuration not stated) returned ERAP1 inh -2, FGF22 binding 0, CFTR F508del cor 0 and DENV2 CPE rescue -4.
Screening C[C@@H]1CN([C@@H](C)CO)C(=O)c2cccc(NC(=O)c3ccncc3)c2O[C@H]1CN(C)C(=O)Nc1cccc2ccccc12 returned E-selectin induc 26*, ERAP1 inh 4, FGF22 binding 0 and CFTR F508del cor 0.
`O=C(N[C@@H]1CC[C@H](CCNS(=O)(=O)Cc2ccccc2)O[C@H]1CO)c1cnccn1` gave E-selectin induc 1, ERAP1 inh -1, FGF22 binding 0, CFTR F508del cor 0 and DENV2 CPE rescue -7.
Screening Fc1ccccc1NC(=S)Nn1cnnc1 returned E-selectin induc 0, ERAP1 inh -1, FGF22 binding 0, CFTR F508del cor 2 and DENV2 CPE rescue 44*.
Screening CCCCCCCCCCCCCCCC(O)C[N+](C)(C)CCO (configuration not stated) returned E-selectin induc 0, ERAP1 inh 50*, FGF22 binding 0, CFTR F508del cor 1 and DENV2 CPE rescue 7.
COc1ccccc1CNC(=O)C[C@@H]1CC[C@@H]2[C@H](COc3ccc(NS(=O)(=O)c4ccc(C)cc4)cc3C(=O)N2C)O1 was read as E-selectin induc 0, ERAP1 inh 0, FGF22 binding 0, CFTR F508del cor 0 and DENV2 CPE rescue -8.
`O=C(c1ccncc1)N1CC(=O)N2[C@H](C1)[C@@H](c1ccc(/C=C/c3ccccc3)cc1)[C@@H]2CO` gave E-selectin induc 0, ERAP1 inh 1, CFTR F508del cor 3 and DENV2 CPE rescue -5.
CC(=O)N1[C@H](C(=O)N(C)C)[C@@H](CO)[C@@H]2Cn3c(ccc(-c4ccccc4F)c3=O)[C@@H]21 was read as E-selectin induc 0, ERAP1 inh -2, FGF22 binding 0 and DENV2 CPE rescue 34*.
For CO[C@@H]1CN(C)C(=O)c2cc(NC(=O)C3CC3)ccc2OC[C@@H](C)N(CC2CC2)C[C@@H]1C the results were E-selectin induc 0, ERAP1 inh 0, FGF22 binding 0, CFTR F508del cor 2 and DENV2 CPE rescue 14.
For COc1ccc2c3c([nH]c2c1)[C@@H](CO)N(C(C)=O)CC31CCN(C(=O)Nc2c(C)noc2C)CC1 the results were E-selectin induc 0, ERAP1 inh -1, FGF22 binding 0, CFTR F508del cor 1 and DENV2 CPE rescue 21*.
